High-throughput results from PubChem.
Jurkat NFkB inh = inhibitors of induced NF-kB luciferase reporter, primary screen, TCR NF-kB activation inhibitor project, cell-based, luminescence, uHTS | Jurkat, PMA/ionomycin-induced NF-kB luciferase reporter | inhibition, % at 4 µM | actives 0.53% (n = 330,000) | AID 435003, 2010; in the data active = inhibition above about 50%
XBP1 UPR activ = activators of adaptive XBP1 UPR arm, primary screen, cell-based, CHO-XBP1 luciferase reporter, luminescence, uHTS; actives 0.33% (n = 330,000); IRE1-XBP1 UPR activation; percent of tunicamycin response, DMSO as zero; activation, % at 20 µM; AID 463104, 2010;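 active = versus positive control, 20 µM dose yields 30% or more activation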;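 also: 100% = tunicamycin at 10 µg/mL and 0% = DMSO only wells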
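Assay system: CHO-XBP1 luciferase reporter cells; Schedule: 6 h treatment, 37 °C; Detection: glow luminescence from Steady-Glo reagent; Benchmarks: high control tunicamycin 10 µg/mL final, low control DMSO vehicle only.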
CRFR2-BP antag = antagonists of CRF-BP/CRF-R2 complex, primary screen, cell-based, HEK293, calcium dye fluorescence, uHTS; CRF-induced calcium fluorescence; inhibition, % at 11.8 µM; actives 0.59% (n = 350,000);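 active = inhibition of the ligand-induced calcium signal above about 50% at the single tested concentration, limit read from the data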
CHOP UPR activ = activators of apoptotic CHOP UPR arm, primary screen, cell-based, CHO-CHOP luciferase reporter, luminescence, uHTS | activation, % at 10 µM | UPR activation; percent of tunicamycin response over DMSO baseline | actives 0.34% (n = 330,000);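 active = at 10 µM dose, activation of 40% or more, normalized to positive control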;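 also: 100% = tunicamycin at 10 µg/mL and 0% = DMSO alone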
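Evaluation: % reporter activation, DMSO baseline versus tunicamycin full activation; System: CHO-CHOP luciferase reporter cell line; Input: 500 cells/well; Incubation: 6 h compound treatment, 37 °C; Measured by: Steady-Glo luciferase luminescence; Dosing: one dose, 10 µM in 0.5% DMSO; Buffer or medium: F12 medium, 10% FBS; Benchmarks: positive tunicamycin 10 µg/mL, negative DMSO alone.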
697 NFkB inh = inhibitors of PMA/ionomycin-induced NF-kB reporter, 697 cells, primary screen, B-cell NF-kB inhibitor project, cell-based, luminescence, uHTS | 697 B-cell NF-kB luciferase reporter, 16 h | inhibition, % at 4 µM | actives 0.33% (n = 330,000) | AID 435022, 2010; in the data active = inhibition above about 35%
697 NFkB conf = PMA/ionomycin-induced NF-kB reporter inhibitors, 697 retest, confirmation, B-cell NF-kB inhibitor project, cell-based, luminescence, single concentration. actives 35% (n = 2,000). AID 449746, 2010. inhibition, % at 4 µM. shares compounds with 697 NFkB inh. 697 B-cell NF-kB luciferase, 16 h; in the data active = inhibition mostly above about 28%, no sharp cut-off; inactive = mostly below about 22%
Numbers without * were called inactive. An excerpt weighted towards active compounds, which were near 1.8% of everything screened.

CC(=O)CCSc1ncnc2sc(-c3ccccc3)cc12 was read as Jurkat NFkB inh -126, XBP1 UPR activ 7, CRFR2-BP antag -16, CHOP UPR activ 6, 697 NFkB inh -336 and 697 NFkB conf -164.
O=C(NNC(=O)C1CCN(c2ncccn2)CC1)c1ccc(F)cc1 was read as Jurkat NFkB inh 5, XBP1 UPR activ -5, CRFR2-BP antag 6, CHOP UPR activ 5 and 697 NFkB inh 4.
For CCn1c(C)nc2cc(C(=O)NNC(=S)NC(=O)c3ccccc3)ccc21 the results were Jurkat NFkB inh 4, XBP1 UPR activ 1, CRFR2-BP antag -7, CHOP UPR activ 1 and 697 NFkB inh -2.
Screening O=C(O)c1ccccc1Nc1ccnc(C(F)(F)F)c1 returned Jurkat NFkB inh 9, XBP1 UPR activ -2, CRFR2-BP antag -5, CHOP UPR activ 0 and 697 NFkB inh 2.
`O=C(O)CCSc1ncnc2sc(-c3ccccc3)cc12` gave Jurkat NFkB inh 22, XBP1 UPR activ -5, CRFR2-BP antag -5, CHOP UPR activ -9, 697 NFkB inh 81* and 697 NFkB conf 62*.
For CCC(C)NC(=O)c1ccc(-n2c(=S)[nH]c3ccccc3c2=O)cc1 (centres undefined) the results were Jurkat NFkB inh 14, XBP1 UPR activ -1, CRFR2-BP antag -15, CHOP UPR activ 1, 697 NFkB inh 41* and 697 NFkB conf 1.
`COc1ccc(-c2nn(C)c3sc(C(=O)N4CCOCC4)cc23)cc1OC` gave Jurkat NFkB inh 16, XBP1 UPR activ 1, CRFR2-BP antag 1, CHOP UPR activ 0, 697 NFkB inh 37* and 697 NFkB conf 4.
For CCCOc1ccc(NC(=O)CCC(=O)NC(C)c2ccccc2)cc1 (centres undefined) the results were Jurkat NFkB inh -8, XBP1 UPR activ -5, CRFR2-BP antag 6, CHOP UPR activ 1 and 697 NFkB inh 6.
CCc1cc2c(-c3ccccc3)cc(=O)oc2cc1OCC(=O)NCC1CCC(C(=O)O)CC1 (centres undefined) was read as Jurkat NFkB inh 12, XBP1 UPR activ 1, CRFR2-BP antag 16, CHOP UPR activ 1 and 697 NFkB inh 18.
`Cc1ccc(C(=O)CSc2nnc(COc3ccccc3)o2)cc1` gave Jurkat NFkB inh 6, XBP1 UPR activ -4, CRFR2-BP antag -10, CHOP UPR activ -1, 697 NFkB inh 54* and 697 NFkB conf 40*.
For CCOC(=O)N1CCN(c2ncnc3c2[nH]c2ccc(OC)cc23)CC1 the results were Jurkat NFkB inh -8, XBP1 UPR activ 1, CRFR2-BP antag 7, CHOP UPR activ 0, 697 NFkB inh 37* and 697 NFkB conf 38*.
Screening CCc1cc(C(=O)N2CCc3c([nH]c4ccccc34)C2c2ccc(OC)cc2F)no1 (centres undefined) returned Jurkat NFkB inh -2, XBP1 UPR activ -2, CRFR2-BP antag -24, CHOP UPR activ 2, 697 NFkB inh inactive and 697 NFkB conf -48.
Screening Fc1ccc(-c2noc(-c3ccc4c(c3)CCO4)n2)cc1 returned Jurkat NFkB inh -132, XBP1 UPR activ -7, CRFR2-BP antag 17, CHOP UPR activ -2, 697 NFkB inh -308 and 697 NFkB conf -268.
`CCN(CC(=O)NCc1cccs1)C(=O)c1cc(Br)ccc1O` gave Jurkat NFkB inh -11, XBP1 UPR activ 3, CRFR2-BP antag 4, CHOP UPR activ 0 and 697 NFkB inh -9.
`Cc1cc(C)nc(Sc2ccc([N+](=O)[O-])cc2[N+](=O)[O-])n1` gave Jurkat NFkB inh -14, XBP1 UPR activ -3, CRFR2-BP antag -24, CHOP UPR activ 17, 697 NFkB inh 41* and 697 NFkB conf 29*.
`COCCS(=O)(=O)N(Cc1ccc(Br)cc1)[C@@H](C)C(=O)OC` gave XBP1 UPR activ 1, CRFR2-BP antag -2, CHOP UPR activ 1 and 697 NFkB inh 22.
